The results in this text go back to ChEMBL document CHEMBL4765336, “Discovery of coumarin derivatives as potent and selective cyclin-dependent kinase 9 (CDK9) inhibitors with high antitumour activity” (Eur J Med Chem, 2020).

Series [1] in a line: Toxicity in BALB/c nude mouse xenografted with human MV4-11 cells assessed as body weight loss at 40 mg/kg, iv administered once daily for 21 days and measured 2 or 3 times per week. It is filed as organism-based. Particulars: in vivo, 504 h, time 21 day. The method in brief: (§1)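 Female BALB/c nude mice, six weeks old, with subcutaneous right-flank MV4-11 xenografts (5 million cells in PBS mixed 1:1 with Matrigel). Daily intravenous dosing started at tumour size 150–200 mm³, 6 mice per group, for 21 consecutive days. Vehicle was dimethylacetamide 20%/polyoxyethylated castor oil 40%/anhydrous ethanol 40%. Body weight was recorded two or three times weekly, and mortality was monitored throughout treatment.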

For series [2], the system named is MV4-11. Put plainly: Antitumor activity against human MV4-11 cells xenografted in Balb/c nude mouse assessed as reduction in tumor volume at 40 mg/kg, iv administered once daily for 21 days (reference value: 1.00 g). In kind it is functional. The note with it: time 21 day.
For series [3], the target named is Cyclin-dependent kinase 7/ cyclin H (Homo sapiens, UniProt P50613). Put plainly: Inhibition of CDK7/Cyclin H (unknown origin) preincubated for 20 mins followed by ATP addition and measured after 120 mins in presence of [33P-gamma] ATP by hotspot kinase assay. It is filed as protein-complex assay. The method in brief: (§2)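 Radiometric filter-binding assay: kinase and substrate in 20 mM Hepes pH 7.5, 10 mM MgCl2, 1 mM EGTA, 0.02% Brij35, 0.02 mg/mL BSA, 0.1 mM Na3VO4, 2 mM DTT, 1% DMSO. Compound (top 1/10/27 μM, 3-fold serial dilutions) preincubated 20 min at 25 °C. ATP plus [γ-33P]ATP added to 10 μM final, reacted 120 min at 25 °C. IC50 from curve fit, duplicate mean.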

Series [4] has as its target Cyclin-dependent kinase 2/cyclin E1 (Homo sapiens, UniProt P24941). Put plainly: Inhibition of CDK2/Cyclin E (unknown origin) preincubated for 20 mins followed by ATP addition and measured after 120 mins in presence of [33P-gamma] ATP by hotspot kinase assay. In kind it is protein-complex assay. In short, it runs like this: as §2
Another series concerns the target CDK8/Cyclin C (Homo sapiens, UniProt P49336). Put plainly: Inhibition of CDK8/Cyclin C (unknown origin) preincubated for 20 mins followed by ATP addition and measured after 120 mins in presence of [33P-gamma] ATP by hotspot kinase assay. It is filed as protein-complex assay. The method in brief:
as §2

Series [5] concerns the target Cyclin-C/Cyclin-dependent kinase 19 (Homo sapiens, UniProt Q9BWU1). The experiment in a line: Inhibition of CDK19/Cyclin C (unknown origin) preincubated for 20 mins followed by ATP addition and measured after 120 mins in presence of [33P-gamma] ATP by hotspot kinase assay. It is filed as protein-complex assay. In short, it runs like this:
as §2

Series [6] addresses Serine/threonine-protein kinase MAK (Homo sapiens) (UniProt P20794). The experiment in a line: Inhibition of MAK (unknown origin) assessed as enzyme activity at 1 uM preincubated for 20 mins followed by ATP addition and measured after 120 mins in presence of [33P-gamma] ATP by hotspot kinase assay relative to control. Also on record: scale not given: the % may be the effect or the level left. The note with it: time 140.0 min. The method in brief: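 Radiometric filter-binding kinase assay, buffer pH 7.5 with 10 mM MgCl2 and 1% DMSO. Compound tested at a single 1.0 μM, preincubated 20 min at 25 °C. Reaction started with ATP/[γ-33P]ATP at 10 μM final, run 120 min at 25 °C. Remaining % enzyme activity reported, n=2.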

For a further series, the system named is NCI-N87. Put plainly: Antiproliferative activity against human NCI-N87 cells assessed as inhibition of cell growth incubated for 72 hrs by Celltiter-Glo luminescent assay. In kind it is functional, cell-based. The note with it: NCI-N87, 72 h. The method in brief:
(§3)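 Cells seeded in growth medium and held overnight at 37 °C; medium-only wells served as background. DMSO stocks were diluted in medium to 3× final and added; cells incubated 72 h at 37 °C, 5% CO2. Viability read by CellTiter-Glo luminescence after 60 min at room temperature. IC50 from curve fit, mean of duplicate.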

In a further series the test system is SW-620. The experiment in a line: Antiproliferative activity against human SW-620 cells assessed as inhibition of cell growth incubated for 72 hrs by Celltiter-Glo luminescent assay. It is filed as functional, cell-based. Particulars: SW-620, 72 h. The method in brief:
as §3

Series [7] is described as follows: Metabolic stability in human liver microsomes assessed as intrinsic clearance at 1 uM incubated up to 60 mins in presence of NADPH by LC-MS/MS analysis. It is filed as ADME, Microsome. Particulars: read-out: CLH. In short, it runs like this: (§4)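 Liver microsomes (0.5 mg/mL) incubated at 37 °C with compound at 1.0 μM final, 3 mM MgCl2 and 1 mM NADPH in 100 mM PBS pH 7.4. Samples taken at 0, 5, 15, 30, 60 min; remaining parent measured by LC-MS/MS. k = −slope, T1/2 = 0.693/k, CLint = k/microsomal protein concentration. Midazolam served as control.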

A short description of series [8]: Metabolic stability in monkey liver microsomes assessed as half life at 1 uM incubated up to 60 mins in presence of NADPH by LC-MS/MS analysis. The note with it: rhesus monkey. In kind it is ADME, Macaca mulatta, Microsome. The method in brief:
as §4

Series [9] addresses Voltage-gated inwardly rectifying potassium channel KCNH2 (Homo sapiens, UniProt Q12809). The experiment in a line: Inhibition of fluorescently labeled tracer binding to human ERG by competitive binding assay. In short, it runs like this:
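Fluorescent tracer competition assay against a membrane preparation containing hERG.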

Series [10] can be described thus: Half life in ICR mouse at 2 mg/kg, iv measured up to 24 hrs by LC-MS/MS analysis. In kind it is ADME, organism-based. Particulars: in vivo. In short, it runs like this: (§5)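 Male ICR mice (25.1–28.8 g, n=9), fasted 12 h, given a single i.v. dose of 2.0 mg/kg at 0.4 mg/mL in DMSO/PEG200/saline (1:1:3). Blood sampled at 0, 0.083, 0.25, 0.5, 1, 2, 4, 8, 24 h. Plasma ACN-precipitated and quantified by LC-MS/MS. Parameters derived from composite mean plasma concentration-time data.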

Series [11] can be described thus: Tmax in ICR mouse at 30 mg/kg, po measured up to 24 hrs by LC-MS/MS analysis. It is filed as ADME, organism-based. Particulars: in vivo. The method in brief:
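Male ICR mice (25.1–28.8 g, n=9), fasted overnight (12 h), single oral gavage 30 mg/kg as 3 mg/mL in 0.5% CMC-Na with 0.2% Tween 80. Venous blood drawn into EDTA-K2 at 0, 0.25, 0.5, 1, 2, 4, 8, 24 h. Plasma protein-precipitated with ACN and run on LC-MS/MS (C18, formic acid/ACN). Noncompartmental parameters taken from composite mean concentration-time data.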

Series [12] in a line: Volume of distribution at steady state in ICR mouse at 2 mg/kg, iv measured up to 24 hrs by LC-MS/MS analysis. In kind it is ADME, organism-based. The note with it: in vivo, read-out: Vdss. The method in brief:
as §5

Series [13] is described as follows: Oral bioavailability in ICR mouse at 30 mg/kg measured up to 24 hrs by LC-MS/MS analysis. The note with it: in vivo. It is filed as ADME, organism-based. In short, it runs like this:
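ICR mice (9 per route) received 30 mg/kg p.o. or 2.0 mg/kg i.v. Plasma was sampled to 24 h and analysed by LC-MS/MS. F (%) = AUC0-∞(oral)/AUC0-∞(iv) × dose(iv)/dose(oral) × 100.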

For series [14], the system named is MV4-11. The experiment in a line: Antitumor activity against human MV4-11 cells xenografted in iv dosed BALB/c nude mouse assessed as tumor growth inhibition administered once daily for 21 days and measured twice per week by vernier caliper method. It is filed as functional, organism-based. Particulars: dose 10-40 mg/kg, time 21.0 day.
Series [15] in a line: Toxicity in BALB/c nude mouse xenografted with human MV4-11 cells assessed as mortality at 40 mg/kg, iv administered once daily for 21 days and measured 2 or 3 times per week. In kind it is organism-based. Particulars: in vivo, 504 h, time 21 day. The method in brief: as §1

Sequence of Cyclin-dependent kinase 7/ cyclin H (P51946 whole entry): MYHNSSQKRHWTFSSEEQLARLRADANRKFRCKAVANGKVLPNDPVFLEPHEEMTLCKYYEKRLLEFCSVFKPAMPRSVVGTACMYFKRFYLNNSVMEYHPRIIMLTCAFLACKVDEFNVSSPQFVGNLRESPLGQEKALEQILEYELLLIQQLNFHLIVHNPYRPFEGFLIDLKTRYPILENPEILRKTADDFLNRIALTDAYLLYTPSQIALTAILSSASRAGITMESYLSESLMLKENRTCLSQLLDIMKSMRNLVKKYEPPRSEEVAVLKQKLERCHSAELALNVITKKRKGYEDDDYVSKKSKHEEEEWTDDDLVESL
Sequence of Cyclin-dependent kinase 7/ cyclin H (P50613 whole entry): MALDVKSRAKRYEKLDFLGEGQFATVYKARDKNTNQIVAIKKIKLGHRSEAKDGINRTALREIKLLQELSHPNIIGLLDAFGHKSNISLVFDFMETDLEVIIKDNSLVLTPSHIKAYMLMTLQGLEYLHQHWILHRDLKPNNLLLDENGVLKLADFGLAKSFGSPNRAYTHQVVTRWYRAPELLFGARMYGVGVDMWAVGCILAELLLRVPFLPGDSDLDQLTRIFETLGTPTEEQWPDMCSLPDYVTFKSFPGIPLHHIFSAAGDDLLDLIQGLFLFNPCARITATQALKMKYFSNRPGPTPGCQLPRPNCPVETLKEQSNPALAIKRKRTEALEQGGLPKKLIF
Sequence of Voltage-gated inwardly rectifying potassium channel KCNH2 (Q12809 whole entry): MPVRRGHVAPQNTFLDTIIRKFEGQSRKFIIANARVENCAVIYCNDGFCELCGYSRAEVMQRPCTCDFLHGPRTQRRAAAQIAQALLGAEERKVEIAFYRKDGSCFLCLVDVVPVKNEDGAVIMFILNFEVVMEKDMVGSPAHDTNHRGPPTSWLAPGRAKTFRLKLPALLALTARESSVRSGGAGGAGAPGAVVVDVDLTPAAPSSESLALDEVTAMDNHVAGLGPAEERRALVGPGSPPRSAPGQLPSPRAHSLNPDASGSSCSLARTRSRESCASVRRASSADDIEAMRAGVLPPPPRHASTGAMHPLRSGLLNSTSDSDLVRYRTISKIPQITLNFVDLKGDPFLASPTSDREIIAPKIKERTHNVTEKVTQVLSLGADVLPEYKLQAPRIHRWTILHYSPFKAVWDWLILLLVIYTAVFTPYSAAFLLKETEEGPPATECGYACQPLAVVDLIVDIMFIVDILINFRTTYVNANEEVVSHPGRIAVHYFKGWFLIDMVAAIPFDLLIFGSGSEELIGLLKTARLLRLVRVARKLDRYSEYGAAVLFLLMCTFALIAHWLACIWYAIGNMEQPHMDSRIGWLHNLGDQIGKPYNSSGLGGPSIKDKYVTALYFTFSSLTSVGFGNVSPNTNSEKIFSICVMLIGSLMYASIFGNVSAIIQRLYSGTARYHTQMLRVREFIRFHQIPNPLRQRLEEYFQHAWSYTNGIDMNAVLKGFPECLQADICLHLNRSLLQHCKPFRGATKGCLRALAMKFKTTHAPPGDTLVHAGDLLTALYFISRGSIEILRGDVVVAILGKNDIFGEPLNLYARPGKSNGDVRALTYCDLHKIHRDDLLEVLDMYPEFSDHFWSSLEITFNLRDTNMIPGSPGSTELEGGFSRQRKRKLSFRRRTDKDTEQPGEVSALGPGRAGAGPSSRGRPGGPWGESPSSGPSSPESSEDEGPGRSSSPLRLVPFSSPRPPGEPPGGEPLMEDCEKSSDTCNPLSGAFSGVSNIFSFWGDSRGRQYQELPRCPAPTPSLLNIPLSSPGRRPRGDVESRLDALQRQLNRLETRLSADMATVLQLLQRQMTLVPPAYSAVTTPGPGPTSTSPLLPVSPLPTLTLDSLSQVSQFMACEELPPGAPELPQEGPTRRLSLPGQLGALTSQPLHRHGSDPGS
Sequence of Serine/threonine-protein kinase MAK (Homo sapiens) (P20794 whole entry): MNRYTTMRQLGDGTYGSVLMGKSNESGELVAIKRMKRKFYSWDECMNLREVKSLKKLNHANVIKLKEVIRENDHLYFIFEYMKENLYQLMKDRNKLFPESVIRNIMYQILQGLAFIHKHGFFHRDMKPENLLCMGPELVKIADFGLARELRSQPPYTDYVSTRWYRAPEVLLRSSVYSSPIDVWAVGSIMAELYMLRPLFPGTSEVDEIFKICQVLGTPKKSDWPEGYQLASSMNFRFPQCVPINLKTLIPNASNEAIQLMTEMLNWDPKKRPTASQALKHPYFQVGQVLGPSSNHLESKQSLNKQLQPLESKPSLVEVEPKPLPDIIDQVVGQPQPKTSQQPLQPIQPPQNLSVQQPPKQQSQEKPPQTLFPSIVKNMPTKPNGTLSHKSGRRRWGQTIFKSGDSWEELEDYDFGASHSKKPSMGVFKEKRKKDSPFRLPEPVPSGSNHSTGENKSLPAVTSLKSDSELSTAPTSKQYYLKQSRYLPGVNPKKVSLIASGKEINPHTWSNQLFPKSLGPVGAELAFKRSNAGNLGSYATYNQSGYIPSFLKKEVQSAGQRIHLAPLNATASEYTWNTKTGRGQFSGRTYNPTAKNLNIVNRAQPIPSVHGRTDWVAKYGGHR
Sequence of Cyclin-C/Cyclin-dependent kinase 19 (Q9BWU1 whole entry): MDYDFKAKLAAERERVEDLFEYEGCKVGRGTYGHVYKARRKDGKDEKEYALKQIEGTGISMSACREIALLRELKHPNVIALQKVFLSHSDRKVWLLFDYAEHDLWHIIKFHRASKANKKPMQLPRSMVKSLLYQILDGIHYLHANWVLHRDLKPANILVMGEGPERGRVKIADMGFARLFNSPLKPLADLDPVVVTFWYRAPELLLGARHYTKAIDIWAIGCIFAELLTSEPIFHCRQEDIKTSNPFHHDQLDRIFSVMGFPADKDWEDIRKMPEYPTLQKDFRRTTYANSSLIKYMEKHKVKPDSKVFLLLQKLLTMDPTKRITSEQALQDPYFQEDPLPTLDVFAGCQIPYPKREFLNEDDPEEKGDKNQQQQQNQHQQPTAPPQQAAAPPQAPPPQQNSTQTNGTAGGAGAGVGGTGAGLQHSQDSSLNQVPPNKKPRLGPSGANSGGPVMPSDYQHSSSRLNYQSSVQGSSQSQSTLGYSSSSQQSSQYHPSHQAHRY
Sequence of Cyclin-C/Cyclin-dependent kinase 19 (P24863 whole entry, further chain): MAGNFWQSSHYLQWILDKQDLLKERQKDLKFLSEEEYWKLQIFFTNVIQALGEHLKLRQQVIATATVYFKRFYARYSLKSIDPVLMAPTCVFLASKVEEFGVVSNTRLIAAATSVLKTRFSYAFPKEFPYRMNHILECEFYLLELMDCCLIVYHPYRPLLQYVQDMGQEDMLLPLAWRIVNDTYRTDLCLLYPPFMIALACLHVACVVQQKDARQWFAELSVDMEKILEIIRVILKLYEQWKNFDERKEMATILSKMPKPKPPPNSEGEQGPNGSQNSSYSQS
Sequence of CDK8/Cyclin C (P49336 whole entry): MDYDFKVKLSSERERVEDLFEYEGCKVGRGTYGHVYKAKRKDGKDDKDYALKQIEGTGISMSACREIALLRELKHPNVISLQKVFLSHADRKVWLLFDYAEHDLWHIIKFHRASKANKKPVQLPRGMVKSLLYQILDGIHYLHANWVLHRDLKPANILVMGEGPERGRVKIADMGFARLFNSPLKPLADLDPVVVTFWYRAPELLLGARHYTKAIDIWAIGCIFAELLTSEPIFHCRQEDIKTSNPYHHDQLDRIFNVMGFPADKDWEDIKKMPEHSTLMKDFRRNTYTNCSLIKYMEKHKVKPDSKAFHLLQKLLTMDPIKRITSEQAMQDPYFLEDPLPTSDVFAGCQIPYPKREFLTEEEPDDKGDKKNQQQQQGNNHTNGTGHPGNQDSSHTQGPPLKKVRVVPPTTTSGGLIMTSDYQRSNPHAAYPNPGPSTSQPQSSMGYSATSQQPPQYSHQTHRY
Sequence of CDK8/Cyclin C (P24863 whole entry, further chain): as the sequence (P24863 whole entry, further chain) above

As for `COc1cc(F)ccc1-c1nc(Nc2ccc3c(N4CCOCC4)c(C(C)=O)c(=O)oc3c2)ncc1F`, the Activity result in series [1] was “Non-Toxic”; with MV4-11 [2], 0.18 g; in series [6] it was below 10%; in the series on MV4-11 [14], “Dose-dependent effect”; in series [15], “Non-Toxic”. In addition, the IC50 stood at 16.6 µM in series [3]; 1.01 µM in series [4]; 6.5 µM on CDK8/Cyclin C; 15.5 µM in [5]; 0.6 µM with NCI-N87; 0.43 µM in the series on SW-620. In addition, the IC50 in series [9] amounted to 10.1 µM. The microsomal CLint at 1 µM in series [7] came out at 38.8 µL/min/mg. Besides, in [8], the half-life at 1 µM came to 24.2 min. The compound also gave a half-life in series [10] of 13.8 min. The Tmax in series [11] amounted to 15 min. In addition, the Vd in [12] was determined as 0.67 L/kg. In [13], this compound returned a bioavailability of 14.3%.
